Published values pooled from the literature.
Each line is one published result; the experiments were not run side by side.
Oprk1: Kappa-type opioid receptor (Oprk1, Mus musculus, UniProt P33534)
BCHE: Cholinesterase (BCHE, Homo sapiens, UniProt P06276)

CC(C)[C@H](CN1CCc2ccccc2C1)NC(=O)Cc1c[nH]c2ccccc12 — inhibition (Oprk1; ligand displacement; radioligand; 10 µM): 90%
[2H]c1c([2H])c([C@]2([2H])CCCN2C(=O)C(C)(C)Oc2ccc3cn[nH]c3c2)c([2H])c([2H])c1C([2H])([2H])[2H] — remaining binding (MAP kinase-interacting serine/threonine-protein kinase 2 (MKNK2, Homo sapiens, UniProt Q9HBH9); binding; competition with immobilised ligand; 1 µM): 100%
COc1cc(/C=C/C(=O)O)ccc1OCc1cn(CC(=O)Nc2ccc(Cl)cc2Cl)nn1 — inhibition (BCHE; enzyme activity; inhibitor; Ellman; 40 µM): 58.2%
c1cncc([C@@H]2CCCN2)c1 — inhibition (Muscarinic acetylcholine receptor M5 (CHRM5, Homo sapiens, UniProt P08912); ligand displacement; 50 µM): -2.02%
COc1cc(/C=C/C(=O)O)ccc1OCc1cn(CC(=O)Nc2ccc(Cl)cc2)nn1 — inhibition (BCHE; enzyme activity; inhibitor; Ellman; 40 µM): 22.2%
CC(C)[C@H](CN1CCc2ccccc2C1)NC(=O)c1cccc(-c2cccc(O)c2)c1 — inhibition (Oprk1; ligand displacement; radioligand; 10 µM): 81%
CC(C)CC(=O)OC[C@H]1O[C@@](C#N)(c2ccc3c(N)ncnn23)[C@H](O)[C@@H]1O — inhibition (Neuronal acetylcholine receptor; alpha3/beta4 (Homo sapiens, UniProt P30926+P32297); cell-free assay; 20 µM): -5%
CN1CCC[C@H]1c1cccnc1 — inhibition (Sodium-dependent noradrenaline transporter (SLC6A2, Homo sapiens, UniProt P23975); ligand displacement; 50 µM): 8.2%
